CaV13 ICDI inh – Disruptors of the CACNA1D IQ motif to Ca2+-dependent inactivation inhibitor domain association, primary screening, Förster resonance energy transfer in intact living …. 340,000 compounds, 0.098% hits. HEK cells, CFP/YFP FRET ICDI-IQ, plate reader, 10 min; percent FRET-ratio fall versus neutral wells. inhibition, % at 12.3 µM. AID 743397;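 active = mean replicate inhibition of at least 30% and at least 1% of replicates passing that level; inconclusive = only one of the two criteria is met; inactive = neither criterion is met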;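 also: 0% = median of the neutral control wells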
Runt-CBFb FRET – inhibitors of human RUNX1 Runt domain binding to CBFb | 220,000 compounds, 0.46% hits | inhibition, % at 20 µM | Cerulean-Runt/Venus-CBFb FRET ratio 530/480, 1 h;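 active = inhibition over about 50% at 20 µM in the single-dose screen, limit read from the data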;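 also: 0% = DMSO wells and 100% = excess unlabeled CBFb competitor control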
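Assay system: Cerulean-Runt domain / Medium: Tris 50 mM pH 7.5, KCl, K2SO4, 0.01% BSA / Timing: protein complex preformed 1 h, compound exposure 1 h, room temperature, dark / Measured by: FRET, excitation 422 nm, emission at 530 and 480 nm / Evaluation: loss of energy transfer signal / Control set: 5 µM unlabeled CBFb as full-inhibition high control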
Runt-SMMHC FRET – inhibitors of human RUNX1 Runt domain binding to CBFb-SMMHC; Cerulean-Runt/Venus-CBFb-SMMHC FRET ratio 530/480, 1 h; inhibition, % at 20 µM; 220,000 compounds, 0.74% hits; AID 1434;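 active = mean inhibition across duplicate retests at 20 µM reaching about 50%, limit read from the data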;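 also: 0% = DMSO wells and 100% = wells with excess untagged CBFb-SMMHC; inhibitors lower the FRET ratio by blocking Runt binding to CBFb-SMMHC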
RanGTP-Impb inh – inhibitors of RanGTP-importin-beta interaction, primary screen, biochemical, FRET, CFP-Ran, YFP-importin-beta, homogeneous; cell-free CFP-Ran/YFP-importin-beta FRET ratio; 300,000 compounds, 1.1% hits; inhibition, % (concentration not given with the values); AID 2216;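 active = more than half of the replicate wells show a fall in the fluorescence ratio signal beyond about 16%, limit read from the data, passing the limit was not always enough; inconclusive = exactly half of the replicate wells pass the set limit; inactive = fewer than half of replicates pass the limit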;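 also: 0% = DMSO wells and 100% = Ran loaded with GDP instead of GTP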
Hck-Nef inh – inhibitors of human Hck kinase activated by Nef | P08631 | 220,000 compounds, 0.68% hits | Recombinant Hck-YEEI plus Nef, Z-Lyte FRET kinase assay | inhibition, % at 20 µM;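 active = Hck-Nef kinase inhibition above about 50%, limit read from the data; inactive = inhibition below that limit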;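 also: 0% = DMSO with Hck plus Nef and 100% = Hck alone without Nef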
Target sequence (P08631 whole entry, looked up): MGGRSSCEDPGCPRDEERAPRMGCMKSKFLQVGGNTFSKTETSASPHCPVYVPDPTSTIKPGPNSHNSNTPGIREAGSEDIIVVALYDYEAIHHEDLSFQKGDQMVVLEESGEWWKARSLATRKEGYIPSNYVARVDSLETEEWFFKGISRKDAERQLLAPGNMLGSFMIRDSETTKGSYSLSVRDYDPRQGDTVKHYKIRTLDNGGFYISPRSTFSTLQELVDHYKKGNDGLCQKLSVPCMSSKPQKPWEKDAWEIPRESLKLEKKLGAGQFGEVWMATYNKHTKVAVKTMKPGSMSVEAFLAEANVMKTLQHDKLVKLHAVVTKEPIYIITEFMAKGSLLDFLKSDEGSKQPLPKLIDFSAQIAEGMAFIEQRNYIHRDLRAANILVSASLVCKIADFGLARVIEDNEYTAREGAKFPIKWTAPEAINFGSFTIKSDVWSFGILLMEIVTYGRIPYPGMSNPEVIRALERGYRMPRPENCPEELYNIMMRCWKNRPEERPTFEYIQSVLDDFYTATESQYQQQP
* marks the source's active call; other numbers are inactive results; u = inconclusive; x = no result given. A selection: hits, their analogues and other compounds. The true share with any hit is near 1.5%.

SMILES	CaV13 ICDI inh	Runt-CBFb FRET	Runt-SMMHC FRET	RanGTP-Impb inh	Hck-Nef inh
N#Cc1c2c(c(NCc3ccco3)n3c1nc1ccccc13)CCC2	x	17	x	6	11
CCCCN1C(=O)Cc2c1nc(N)c1c(N)nc(N(CCC)CCC)c(C#N)c21	-5	103*	-2	3	15
CC(=O)c1cc2cc(O)ccc2o1	-5	32	70*	-3	73*
Cc1cc(SCNC(=O)c2ccccc2)nc(C(C)C)n1	-4	43	16	u	25
O=C(O/N=C1\CCS(=O)(=O)c2sccc21)C1CC1	-2	0	2	101*	14
CCN(CC)c1ccc2c(c1)oc(=O)c1c(Cl)cc(=O)oc12	x	18	62*	67*	25
COc1ccc(NC(=O)/C=C/c2ccc(Br)o2)cn1	-3	14	4	7	23
CCCCn1nnnc1C(c1cc2ccccc2o1)N1CCOCC1 (centres undefined)	-5	x	x	x	x
C=CCn1cc(-c2ccccc2)cc(C#N)c1=O	x	2	6	-7	3
CC(Oc1cc2oc(=O)cc(-c3ccccc3)c2cc1Cl)C(=O)NCC1CCC(C(=O)O)CC1 (centres undefined)	x	x	x	6	x
CCN1CCc2c(sc(NC(=O)c3ccc(S(=O)(=O)N(C)c4ccccc4)cc3)c2C(=O)NC)C1	x	x	x	10	x
Cc1ccc(S(=O)(=O)NCCCN2CCOCC2)cc1C	-5	-4	0	9	-7
COc1ccc(C2CC(c3cccs3)=NN2c2nc(-c3ccccc3)cs2)cc1OC (centres undefined)	-8	11	-7	56*	3
CSc1ncccc1C(=O)NC1CC(C)(C)Cc2c1cnn2-c1ccccc1C (centres undefined)	-4	x	x	0	x
CSC(=S)N/N=C/c1ccc(N(C)C)cc1	2	18	52*	1	18
Cc1cc2oc(C(=O)NCc3ccccc3)cc(=O)c2cc1C	-14	x	x	-3	x
COc1ccc(-c2cc(=O)oc3cc(OC(=O)C4CCCCC4)c(Cl)cc23)cc1	-29	67*	58*	21*	40
NC(=O)c1ccccc1N/C=C/C(=O)c1ccc(Cl)cc1Cl	x	5	16	44*	5
C=CCn1c2ccccc2c(=O)c2cc(C#CC3(O)CCCCC3)ccc21	9	x	x	161*	x
COc1ccc(-n2c(O)c(C=Nc3ccccc3)c3ccccc3c2=O)cc1	-30	7	90*	u	20
CC(C)OC(=O)CC(=O)CSc1nc2c(cc1C#N)CCCC2	-4	39	44	10	3
CCOC(=O)/C(C#N)=C/c1c(N2CCN(C)CC2)nc2ccccn2c1=O	-21	x	x	101*	x
COc1ccc(S(=O)(=O)n2nc(OC(C)=O)cc2N)cc1	-10	2	-1	1	-3
c1ccc(CCNc2ccnc3cc4ccccc4cc23)cc1	15	36	93*	152*	156*
O=C(CNC(=O)c1ccco1)NNC(=O)c1n[nH]c(=O)c2ccccc12	-3	x	x	x	x
SMILES	CaV13 ICDI inh	Runt-CBFb FRET	Runt-SMMHC FRET	RanGTP-Impb inh	Hck-Nef inh
CCCCn1c(SCC(=O)Nc2nnc(C)s2)nnc1-c1ccncc1	-5	-2	-2	-4	20
CSc1nc(N)nc2c1ncn2CC(=O)NCC1CCCO1 (centres undefined)	-9	x	x	x	x
O=c1cc(O)sc2ccccc12	0	0	3	16*	-1
COC(=O)c1cc2c(ccc3ccccc32)oc1=O	-5	x	x	84*	x
C(=N\Nc1nc2ccccc2[nH]1)/c1ccccc1	-3	x	x	-2	19
COc1ccc(C2CC(c3ccccc3)=NN2c2ccc(/C=N/NC(=O)c3ccncc3)cc2)cc1 (centres undefined)	-13	-112	-248	19*	4
N#C/C(=C/c1ccc(N2CCCCCC2)o1)c1ccc(Cl)cc1	x	28	26	33*	-26
Cc1ccc(NC(=O)C(C)N2C(=O)c3ccccc3C2=O)cc1C (centres undefined)	-5	x	x	3	x
CC(C)[C@@H]1CC2=C(C(=O)OC(C)(C)O2)[C@H](CCc2ccccc2)O1	-5	x	x	x	x
O=C(NCCN1CCOCC1)c1ccc(Cl)c(S(=O)(=O)N2CCOCC2)c1	x	x	x	1	x
O=C(O)COc1ccc2c(c1)O/C(=C\c1ccco1)C2=O	-23	x	x	25*	x
CCCn1cnc2cc(NCc3cccc(OC)c3)ccc21	-11	10	13	24*	1
O=Cc1ccc(O)c2ncccc12	x	43	74*	9	-1
CCCCCCOc1ccc(/C=c2\s/c(=C(/C#N)C(=O)NCc3ccco3)n(-c3ccccc3)c2=O)cc1	-4	-250	8	27*	3
COc1ccc2oc(=O)c(C(=O)NCc3ccccc3)cc2c1	-3	x	x	-2	x
O=C(O)C1CCN(c2nc(-c3ccccc3)c3cc(Br)ccc3n2)CC1	-9	x	x	u	x
Cc1[nH]c(C)c(S(=O)(=O)N2c3ccccc3CC2C)c1C(=O)N1CCCCC1 (centres undefined)	-5	x	x	8	x
O=C(CSc1nc2ccccc2c2nc3ccccc3n12)NCc1ccco1	-5	-1	-2	6	82*
COCCNC(=O)c1c(N)n(/N=C/c2cccs2)c2nc3ccccc3nc12	-1	62*	24	95*	4
CC(C)N1CCC2(CC1)C(C#N)=C(N)NC(S)=C2C#N	x	29	64*	-5	2
N=c1c(C(=O)NC2CCCCC2)cc2c(=O)n3ccccc3nc2n1Cc1ccco1	0	x	x	65*	x
Cc1c(N(C)S(=O)(=O)c2cc(C(=O)NCC3CCCO3)ccc2Cl)c(=O)n(-c2ccccc2)n1C (centres undefined)	-1	x	x	-1	x
O=C(O)c1ccc(Oc2c(C(F)(F)F)oc3cc(O)ccc3c2=O)cc1	-2	-3	-13	24*	17
O=C(NNC(=O)c1csc(N2CCOCC2)n1)c1ccc(=O)[nH]c1	-5	x	x	x	x
COc1ccccc1CNC(=O)CC12CC3CC(CC(Br)(C3)C1)C2	-4	x	x	5	x
CCOC(=O)c1cc2c(ccn2C)n1CC(=O)N1CCCC(C)C1 (centres undefined)	x	23	-15	24*	1
COc1ccc2nc3ccccc3[n+]([O-])c2c1	-17	x	x	x	x
O=C(O)c1ccc(N2N=C(c3ccccc3)CC2c2ccccc2)cc1 (centres undefined)	115*	x	x	5	x

From PubChem
